Experimental data taken from ChEMBL document CHEMBL4840303, “Design, synthesis, biological evaluation and pharmacophore model analysis of novel tetrahydropyrrolo[3,4-c]pyrazol derivatives as potential TRKs inhibitors” (Eur J Med Chem, 2021).

Tests used:
[1] = molecular target: Focal adhesion kinase 1 (Homo sapiens) (UniProt Q05397); assay: Inhibition of recombinant GST-tagged full length human FAK expressed in baculovirus expression system at 1 uM measured by select screen assay
Procedure, shortened: (§1)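 Single-concentration profiling at 1.0 µM in a 28-kinase SelectScreen panel; percent inhibition reported.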

[2] = system: KM12; assay: Cell cycle arrest in human KM12 cells assessed as accumulation of cells at greater G1 phase at 500 nM measured after 48 hrs by AnnexinV-FITC/PI staining based flowcytometry method relative to control; format: functional
[3] = system: KM12; assay: Induction of apoptosis in human KM12 cells assessed as late apoptotic cells at 500 nM measured after 48 hrs by AnnexinV-FITC/PI staining based flowcytometry assay relative to control; format: functional
Procedure, shortened: (§2)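 They were detached with trypsin, washed twice in PBS, and 10^5 cells were suspended in Annexin V binding buffer. Cells were stained with FITC-Annexin V and PI for 10 min at room temperature in the dark, diluted with PBS and analysed by flow cytometry.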

[4] = molecular target: Hepatocyte growth factor receptor (Homo sapiens) (UniProt P08581); assay: Inhibition of recombinant His-tagged human MET expressed in baculovirus expression system at 1 uM measured by select screen assay relative to control; procedure, shortened: as §1
[5] = system: KM12; assay: Induction of apoptosis in human KM12 cells assessed as late apoptotic cells at 125 nM measured after 48 hrs by AnnexinV-FITC/PI staining based flowcytometry assay relative to control; format: functional; procedure, shortened: as §2
[6] = system: KM12; assay: Cell cycle arrest in human KM12 cells assessed as accumulation of cells at G2 phase at 250 nM measured after 48 hrs by AnnexinV-FITC/PI staining based flowcytometry method relative to control; format: functional
[7] = system: KM12; assay: Cell cycle arrest in human KM12 cells assessed as accumulation of cells at G1 phase at 500 nM measured after 48 hrs by AnnexinV-FITC/PI staining based flowcytometry method relative to control; format: functional
[8] = molecular target: Serine/threonine-protein kinase mTOR (Homo sapiens) (UniProt P42345); assay: Inhibition of recombinant GST-tagged human mTOR (1360 to 2549 residues) expressed in baculovirus expression system at 1 uM measured by select screen assay relative to control; procedure, shortened: as §1
[9] = system: KM12; assay: Cell cycle arrest in human KM12 cells assessed as accumulation of cells at S phase at 62.5 nM measured after 48 hrs by AnnexinV-FITC/PI staining based flowcytometry method relative to control; format: functional
[10] = system: KM12; assay: Cell cycle arrest in human KM12 cells assessed as accumulation of cells at G1 phase at 250 nM measured after 48 hrs by AnnexinV-FITC/PI staining based flowcytometry method relative to control; format: functional
[11] = system: KM12; assay: Cell cycle arrest in human KM12 cells assessed as accumulation of cells at greater G1 phase at 62.5 nM measured after 48 hrs by AnnexinV-FITC/PI staining based flowcytometry method relative to control; format: functional
[12] = Stability in human liver microsomes assessed as compound remaining at 100 uM measured after 60 mins by LC-MS/MS analysis; format: ADME, Microsome; conditions: 1 h
Procedure, shortened: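 Human liver microsomes diluted to 0.59 mg/mL working solution in 100 mM potassium phosphate, prewarmed 10 min at 37 °C; compound added from a 100 µM working solution. NADPH (in 10 mM MgCl2) added to one plate, buffer instead in no-cofactor control. Incubated at 37 °C, quenched at 5, 15, 30, 45, 60 min, centrifuged, analysed by LC-MS/MS.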

[13] = system: KM12; assay: Induction of apoptosis in human KM12 cells assessed as viable cells at 62.5 nM measured after 48 hrs by AnnexinV-FITC/PI staining based flowcytometry assay relative to control; format: functional; conditions: read-out: Activity
Procedure, shortened: (§3)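 10^5 cells in Annexin V binding buffer stained with FITC-Annexin V and PI for 10 min at room temperature in the dark, diluted with PBS and analysed by flow cytometry (FITC 494/518 nm, PI 535/617 nm).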

[14] = AUC (0 to infinity) in Sprague dawley rat at 1 mg/kg, iv; format: ADME, organism-based; design: time infinity, route intravenous, dose 1 mg/kg; conditions: in vivo
Procedure, shortened: (§4)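 Blood was collected into heparin tubes at specified time points and centrifuged at once (4 °C, 4000 rpm, 20 min). Plasma levels were quantified by LC-MS/MS. Parameters came from noncompartmental analysis.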

[15] = molecular target: Protein kinase C alpha type (Homo sapiens) (UniProt P17252); assay: Inhibition of recombinant GST-tagged human full length PRKCA expressed in insect expression system at 1 uM measured by select screen assay relative to control; procedure, shortened: as §1
[16] = system: KM12; assay: Induction of apoptosis in human KM12 cells assessed as necrotic cells at 1000 nM measured after 48 hrs by AnnexinV-FITC/PI staining based flowcytometry assay relative to control; format: functional; procedure, shortened: as §2
[17] = molecular target: Mitogen-activated protein kinase 3 (Homo sapiens) (UniProt P27361); assay: Inhibition of recombinant GST-tagged full length human ERK1 expressed in Escherichia coli expression system at 1 uM measured by select screen assay relative to control; procedure, shortened: as §1
[18] = AUC (0 to infinity) in Sprague dawley rat at 3 mg/kg, po; format: ADME, organism-based; design: time infinity, route oral, dose 3 mg/kg; conditions: in vivo; procedure, shortened: as §4
[19] = system: KM12; assay: Induction of apoptosis in human KM12 cells assessed as viable cells at 500 nM measured after 48 hrs by AnnexinV-FITC/PI staining based flowcytometry assay relative to control; format: functional; conditions: read-out: Activity; procedure, shortened: as §3
[20] = AUC (last) in Sprague dawley rat at 1 mg/kg, iv; format: ADME, organism-based; design: time 0 - last, route intravenous, dose 1 mg/kg; conditions: in vivo; procedure, shortened: as §4
[21] = system: KM12; assay: Induction of apoptosis in human KM12 cells assessed as early apoptotic cells at 62.5 nM measured after 48 hrs by AnnexinV-FITC/PI staining based flowcytometry assay relative to control; format: functional; procedure, shortened: as §2
[22] = Half life in Sprague dawley rat at 3 mg/kg, po; format: ADME, organism-based; conditions: in vivo; procedure, shortened: as §4
[23] = Volume of distribution at steady state in Sprague dawley rat at 1 mg/kg, iv; format: ADME, organism-based; conditions: in vivo, read-out: Vdss
Procedure, shortened: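 Single intravenous dose of 1 mg/kg to SD rats (n = 3 per group). Blood collected into heparinised tubes at specified times, centrifuged at 4 °C, and quantified by LC-MS/MS. Steady-state volume of distribution obtained by noncompartmental analysis.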

[24] = molecular target: CYP1A2 (Homo sapiens, UniProt P05177); assay: Inhibition of CYP1A2 in human liver microsomes at 10 uM preincubated for 10 mins followed by addition of NADPH and measured after 15 mins by LC-MS/MS analysis; format: ADME; conditions: time 25 min
Procedure, shortened: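 Pooled human liver microsomes (0.253 mg/mL) with test compound at 10 µM and probe substrates: phenacetin (CYP1A2), diclofenac (CYP2C9), S-mephenytoin (CYP2C19), dextromethorphan (CYP2D6), midazolam (CYP3A4). 10 min preincubation at 37 °C, NADPH-regenerating system added, 15 min at 37 °C. Stopped with cold acetonitrile containing tolbutamide/labetalol internal standards, centrifuged, supernatant read by LC-MS/MS; % inhibition.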

[25] = molecular target: Dual specificity mitogen-activated protein kinase kinase 1 (Homo sapiens) (UniProt Q02750); assay: Inhibition of recombinant His-tagged full length human MEK expressed in baculovirus expression system at 1 uM measured by select screen assay relative to control; procedure, shortened: as §1
[26] = system: KM12; assay: Cell cycle arrest in human KM12 cells assessed as accumulation of cells at S phase at 1000 nM measured after 48 hrs by AnnexinV-FITC/PI staining based flowcytometry method relative to control; format: functional
[27] = system: KM12; assay: Induction of apoptosis in human KM12 cells assessed as necrotic cells at 62.5 nM measured after 48 hrs by AnnexinV-FITC/PI staining based flowcytometry assay relative to control; format: functional; procedure, shortened: as §3

Chain of Mitogen-activated protein kinase 3 (Homo sapiens) (P27361 whole entry): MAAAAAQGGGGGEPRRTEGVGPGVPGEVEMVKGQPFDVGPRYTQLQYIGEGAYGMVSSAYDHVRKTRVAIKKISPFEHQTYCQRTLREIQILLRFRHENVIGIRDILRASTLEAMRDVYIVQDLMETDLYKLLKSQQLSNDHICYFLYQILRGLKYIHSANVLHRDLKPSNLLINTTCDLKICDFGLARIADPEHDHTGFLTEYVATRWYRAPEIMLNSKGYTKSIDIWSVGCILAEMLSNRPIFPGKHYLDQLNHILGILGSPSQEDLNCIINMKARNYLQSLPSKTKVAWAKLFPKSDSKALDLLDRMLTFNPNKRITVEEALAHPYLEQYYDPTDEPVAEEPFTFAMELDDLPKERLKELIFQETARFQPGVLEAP
Chain of CYP1A2 (P05177 whole entry): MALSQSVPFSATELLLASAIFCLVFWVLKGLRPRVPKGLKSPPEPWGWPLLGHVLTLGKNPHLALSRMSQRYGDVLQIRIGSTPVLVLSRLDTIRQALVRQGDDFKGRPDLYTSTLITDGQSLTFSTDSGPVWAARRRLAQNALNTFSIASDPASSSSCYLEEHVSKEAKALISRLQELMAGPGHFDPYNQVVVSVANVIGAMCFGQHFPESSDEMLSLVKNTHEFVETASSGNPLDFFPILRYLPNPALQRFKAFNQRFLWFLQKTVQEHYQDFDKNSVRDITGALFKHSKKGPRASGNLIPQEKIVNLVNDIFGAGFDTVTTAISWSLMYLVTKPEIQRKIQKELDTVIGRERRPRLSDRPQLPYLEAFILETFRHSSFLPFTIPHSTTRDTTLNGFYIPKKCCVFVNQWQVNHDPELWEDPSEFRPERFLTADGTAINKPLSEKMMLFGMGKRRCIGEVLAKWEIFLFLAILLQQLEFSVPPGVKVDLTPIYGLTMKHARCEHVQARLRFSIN
Chain of Dual specificity mitogen-activated protein kinase kinase 1 (Homo sapiens) (Q02750 whole entry): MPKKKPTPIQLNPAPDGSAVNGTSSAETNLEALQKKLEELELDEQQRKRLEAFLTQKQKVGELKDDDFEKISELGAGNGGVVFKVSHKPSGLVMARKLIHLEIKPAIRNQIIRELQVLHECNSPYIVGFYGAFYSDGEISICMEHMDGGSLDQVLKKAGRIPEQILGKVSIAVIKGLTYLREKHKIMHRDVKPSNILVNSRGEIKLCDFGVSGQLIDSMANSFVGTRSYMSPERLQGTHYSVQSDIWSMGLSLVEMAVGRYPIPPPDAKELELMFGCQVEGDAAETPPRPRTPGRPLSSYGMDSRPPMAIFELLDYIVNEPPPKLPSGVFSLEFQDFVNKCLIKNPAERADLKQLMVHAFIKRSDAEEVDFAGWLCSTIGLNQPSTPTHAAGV
Chain of Focal adhesion kinase 1 (Homo sapiens) (Q05397 2-1052 limits assumed): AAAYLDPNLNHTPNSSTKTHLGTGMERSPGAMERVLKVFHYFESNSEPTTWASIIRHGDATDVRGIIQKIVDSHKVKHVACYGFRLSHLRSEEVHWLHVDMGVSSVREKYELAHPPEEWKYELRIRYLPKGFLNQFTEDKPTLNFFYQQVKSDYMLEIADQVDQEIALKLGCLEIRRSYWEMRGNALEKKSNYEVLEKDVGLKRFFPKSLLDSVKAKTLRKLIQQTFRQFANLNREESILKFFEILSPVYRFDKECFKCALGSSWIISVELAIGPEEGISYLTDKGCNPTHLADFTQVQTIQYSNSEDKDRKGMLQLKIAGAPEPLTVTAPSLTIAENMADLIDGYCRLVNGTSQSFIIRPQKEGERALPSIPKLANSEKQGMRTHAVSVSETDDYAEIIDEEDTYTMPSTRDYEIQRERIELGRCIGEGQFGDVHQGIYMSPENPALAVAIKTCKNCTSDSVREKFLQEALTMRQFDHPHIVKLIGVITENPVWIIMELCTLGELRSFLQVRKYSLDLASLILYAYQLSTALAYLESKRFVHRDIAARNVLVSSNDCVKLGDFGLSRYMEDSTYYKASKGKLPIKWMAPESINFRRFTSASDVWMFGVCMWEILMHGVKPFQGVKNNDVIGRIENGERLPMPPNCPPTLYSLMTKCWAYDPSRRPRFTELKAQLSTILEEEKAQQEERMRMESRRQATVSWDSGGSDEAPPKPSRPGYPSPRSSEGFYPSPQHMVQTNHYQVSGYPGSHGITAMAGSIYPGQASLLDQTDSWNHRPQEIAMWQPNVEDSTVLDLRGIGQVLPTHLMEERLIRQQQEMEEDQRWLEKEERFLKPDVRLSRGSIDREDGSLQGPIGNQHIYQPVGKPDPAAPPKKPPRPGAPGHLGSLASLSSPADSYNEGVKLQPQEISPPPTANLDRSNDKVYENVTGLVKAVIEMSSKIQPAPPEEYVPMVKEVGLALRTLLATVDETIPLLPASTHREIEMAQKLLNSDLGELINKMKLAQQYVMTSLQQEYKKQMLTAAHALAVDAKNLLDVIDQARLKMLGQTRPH
Chain of Hepatocyte growth factor receptor (Homo sapiens) (P08581 whole entry): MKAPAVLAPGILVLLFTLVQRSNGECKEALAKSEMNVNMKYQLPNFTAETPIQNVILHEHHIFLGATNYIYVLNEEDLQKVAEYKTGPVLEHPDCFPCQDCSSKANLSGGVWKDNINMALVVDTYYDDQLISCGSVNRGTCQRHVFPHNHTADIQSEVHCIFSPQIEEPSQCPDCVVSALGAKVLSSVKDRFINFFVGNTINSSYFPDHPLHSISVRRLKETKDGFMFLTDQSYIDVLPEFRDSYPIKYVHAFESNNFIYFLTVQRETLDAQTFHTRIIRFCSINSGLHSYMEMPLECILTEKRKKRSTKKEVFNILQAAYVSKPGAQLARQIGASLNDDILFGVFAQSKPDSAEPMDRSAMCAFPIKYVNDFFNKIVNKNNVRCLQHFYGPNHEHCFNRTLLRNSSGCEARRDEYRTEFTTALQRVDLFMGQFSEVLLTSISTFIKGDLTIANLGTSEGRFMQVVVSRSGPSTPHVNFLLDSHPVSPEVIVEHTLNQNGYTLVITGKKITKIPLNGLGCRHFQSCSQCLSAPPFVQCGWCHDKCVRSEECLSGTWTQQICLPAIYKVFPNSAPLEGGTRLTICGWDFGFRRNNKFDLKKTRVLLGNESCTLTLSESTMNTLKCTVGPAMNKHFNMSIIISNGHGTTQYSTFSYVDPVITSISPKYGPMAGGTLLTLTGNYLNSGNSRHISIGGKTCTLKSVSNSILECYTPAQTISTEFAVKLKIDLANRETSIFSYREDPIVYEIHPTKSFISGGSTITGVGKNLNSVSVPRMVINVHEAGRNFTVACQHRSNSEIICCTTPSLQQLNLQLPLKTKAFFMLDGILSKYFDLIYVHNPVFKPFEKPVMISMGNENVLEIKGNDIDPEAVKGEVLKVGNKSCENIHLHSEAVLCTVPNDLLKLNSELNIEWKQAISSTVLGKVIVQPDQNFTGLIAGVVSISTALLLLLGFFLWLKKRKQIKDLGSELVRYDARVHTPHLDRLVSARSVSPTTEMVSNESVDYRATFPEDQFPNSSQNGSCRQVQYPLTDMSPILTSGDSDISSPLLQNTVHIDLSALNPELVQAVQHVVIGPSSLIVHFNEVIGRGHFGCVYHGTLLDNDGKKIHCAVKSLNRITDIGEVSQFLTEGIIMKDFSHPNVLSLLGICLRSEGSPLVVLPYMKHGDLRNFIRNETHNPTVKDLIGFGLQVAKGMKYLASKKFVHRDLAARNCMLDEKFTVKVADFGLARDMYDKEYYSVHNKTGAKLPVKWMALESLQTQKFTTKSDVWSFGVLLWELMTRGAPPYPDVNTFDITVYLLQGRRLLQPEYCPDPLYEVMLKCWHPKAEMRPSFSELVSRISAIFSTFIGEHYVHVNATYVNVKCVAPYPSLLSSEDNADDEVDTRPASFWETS

- inhibition [1]: 51%
- inhibition [4]: 6%
- inhibition [8]: 1%
- Stability [12]: 90.9%
- AUC(0-inf) [14]: 2080 ng·h/mL
- inhibition [15]: 3%
- inhibition [17]: 0%
- AUC(0-inf) [18]: 2890 ng·h/mL
- AUC(0-t) [20]: 2030 ng·h/mL
- half-life [22]: 1.89 h
- Vd [23]: 0.892 L/kg
- inhibition at 0.25 h, 10 µM [24]: 12.9%
- inhibition [25]: 8%
Structure (SMILES): CN1CCN(c2ccc(C(=O)Nc3n[nH]c4c3CN(Cc3cc(F)cc(F)c3)C4(C)C)cc2)CC1
- Activity [2]: 1.57%
- Activity [3]: 39.1%
- Activity [5]: 18.23%
- Activity [6]: 9.26%
- Activity [7]: 73.9%
- Activity [9]: 35.6%
- Activity [10]: 74%
- Activity [11]: 4.25%
- viability at 0.0625 µM [13]: 70.5%
- Activity [16]: 0.04%
- viability at 0.5 µM [19]: 25%
- Activity [21]: 19.55%
- Activity [26]: 7.22%
- Activity [27]: 0.03%
